Assay results taken from PubChem BioAssay.
Unmarked numbers belong to inactive results. Active and inactive are the calls of the source.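 How the source made its calls, unless noted: active means growth inhibition above 25% in both replicates, a cutoff set 3 SD above the mean; inconclusive means above 25% in only one replicate; inactive means the rest.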

Test: S. cerevisiae growth inhibition in permissive medium (OD615), pilot counter-assay for S. cerevisiae lifespan shortening project, permissive growth control (AID 705)
Conditions: OD615, 24 h, at 10 µM, hits give high values
Outline: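 Test system: Saccharomyces cerevisiae strain carrying genetically modified DeaD replicative-lifespan system; buffer or medium: SC raffinose/galactose permissive medium; dosing: one dose 10 µM, DMSO 0.25% final; times: 24 h exposure, 30 °C; measured by: OD at 615 nm; read-out basis: growth inhibition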

SMILES | growth inhibition
CCCCSc1nc2c(cnn2-c2ccc(F)cc2)c(=O)[nH]1 | -7.35%
C=C(Cl)COc1ccc2c(C)cc(=O)oc2c1 | -6.04%
COc1ccc(NC(=O)CSc2nnc(Cc3cccn3C)n2-c2ccc(F)cc2)cc1OC | 3.84%
CCCCSc1nc(CCC)cc(=O)[nH]1 | -14.4%
Cc1noc(/C=C/N(C)C)c1S(=O)(=O)N1CCc2ccccc21 | -22.4%
COc1cccc(/C=N/n2cnnc2)c1OCc1ccccc1 | -14.7%
COC(=O)Cn1c(CN2CCOCC2)nc2c1c(=O)n(C)c(=O)n2C | -0.42%
COc1ccc(N(CC(=O)Nc2cc(C)ccc2C)S(=O)(=O)c2c(C)nn(C)c2C)cc1 | -7.38%
CCOC(=O)N1CCN(C(=O)c2c(-c3ccccc3)noc2C)CC1 | -9.5%
O=C(CSc1ncnc2nc[nH]c12)c1ccc(Cl)cc1 | 1.02%
Brc1ccccc1-c1nc(-c2ccccc2)no1 | -7.54%
Cc1nc2ccc(S(=O)(=O)NC(C(=O)NCc3cccs3)C(C)C)cc2s1 (stereo not given) | -3.81%
COc1ccc(-n2c(Cc3cccn3C)nnc2SCC(=O)Nc2ccccc2)cc1 | 1.29%
O=c1oc2c3c4c(cc2s1)CCCN4CCC3 | 2.12%
COc1cc2c(cc1OC)C(C)N(C(=O)Cn1ncc3c1-c1ccccc1OC3)CC2 (stereo not given) | -9.09%
O=C(CSc1ccc2nnc(-c3ccccc3)n2n1)N1CCN(c2ccccc2)CC1 | -0.235%
CCOC(=O)C1CCCN(C(=O)c2ccc(CS(=O)(=O)c3ccc(Br)cc3)o2)C1 (stereo not given) | -9.14%
Cc1c(C(=O)NC2CC2)oc2ccc(S(=O)(=O)N3CCCCCC3)cc12 | -7.49%
CC1=C(C(=O)Nc2ccccc2)C(c2ccccn2)n2nc(CCCO)nc2N1 (stereo not given) | -14.1%
O=C(O)c1ccc(-c2ccc(O)c(F)c2)cc1 | -8.37%

SMILES | growth inhibition
Cn1c(=O)cc(NCCc2ccccc2)[nH]c1=O | -9.86%
Cc1noc(/C=C/N(C)C)c1S(=O)(=O)N1CCCC(C(=O)NCCC2=CCCCC2)C1 (stereo not given) | -0.38%
CCN(CC)c1ccc(NC(=O)CN2C(=O)CC(C)(C)S(=O)(=O)c3ccccc32)c(C)c1 | -6.69%
COc1ccc(C(=O)NCc2nc3ccccc3[nH]2)cc1OC | -9.82%
CSc1ccccc1NC(=O)c1cnc2n(c1=O)CCS2 | -10.6%
Cc1ccc(C(c2sc3ncnn3c2O)N2CC(C)CC(C)C2)cc1 (stereo not given) | -6.75%
CC1CCN(c2oc(-c3ccccc3F)nc2C#N)CC1 | -14.9%
COc1nc(Oc2ccc(=O)n(C)n2)nc(N(C)C)n1 | -3.33%
Cc1nc2c(-c3ccc(F)cc3)c(C)nn2c(C)c1CCC(=O)NC(C)CCc1ccco1 (stereo not given) | 2.17%
COc1ccc(Cl)cc1S(=O)(=O)N1CCN(c2ccc(F)cc2)CC1 | -13%
CC1CCc2nn(CC(=O)Nc3ccc(F)cc3F)cc2C1 (stereo not given) | -2.97%
COc1ccc(NC(=O)C2Cc3ccccc3C(=O)O2)cc1 (stereo not given) | 1.22%
Cc1cc(N=Cc2cc(Br)ccc2O)no1 | -13%
COc1ccc(-c2nc(CS(=O)CC(=O)NCc3ccccn3)c(C)o2)cc1 (stereo not given) | -3.15%
CCOc1cc(C2CC(=O)N3CN(C4CCCCC4)CSC3=C2C#N)ccc1O (stereo not given) | 41.6% (active)
CCc1ccccc1N1CC23C=CC(O2)C(C(=O)O)C3C1=O (stereo not given) | 1.68%
CCN(CC)C1CCCCC1NS(=O)(=O)c1ccc(Cl)cc1 (stereo not given) | -12%
Cc1cc(=O)oc2c1c(C)nn2-c1ccc(C(=O)OC(C)C)cc1 | -4.51%
O=C(CS(=O)(=O)Cc1ccccc1)Nc1nc2ccccc2s1 | -13.1%
CSc1nc2c(c(=O)n1C)SC(C)C2 (stereo not given) | -6.38%

Test: S. cerevisiae growth inhibition in restrictive medium, OD615, pilot screen, restrictive growth control, yeast lifespan reduction project (AID 706;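 active means growth inhibition above a set limit, 3 SD over mean compound inhibition, in both replicates, cut at about 43% in these data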;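 further: modified DeaD lifespan yeast strain shifted to restrictive glucose medium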)
Conditions: OD615, 48 h, at 10 µM, hits give high values
Outline: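 material = engineered S. cerevisiae DeaD strain | buffer or medium = glucose-based CSMM-D restrictive medium | dosing = one concentration, 10 µM final, 0.25% DMSO | schedule = 4 h pre-growth plus 48 h compound exposure, 30 °C | detection = OD615 absorbance reading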

SMILES | growth inhibition
CCCCSc1nc2c(cnn2-c2ccc(F)cc2)c(=O)[nH]1 | -3.62%
C=C(Cl)COc1ccc2c(C)cc(=O)oc2c1 | 5.47%
COc1ccc(NC(=O)CSc2nnc(Cc3cccn3C)n2-c2ccc(F)cc2)cc1OC | 1.52%
CCCCSc1nc(CCC)cc(=O)[nH]1 | -14.4%
Cc1noc(/C=C/N(C)C)c1S(=O)(=O)N1CCc2ccccc21 | -28.7%
COc1cccc(/C=N/n2cnnc2)c1OCc1ccccc1 | -17%
COC(=O)Cn1c(CN2CCOCC2)nc2c1c(=O)n(C)c(=O)n2C | 1.05%
COc1ccc(N(CC(=O)Nc2cc(C)ccc2C)S(=O)(=O)c2c(C)nn(C)c2C)cc1 | -20.5%
CCOC(=O)N1CCN(C(=O)c2c(-c3ccccc3)noc2C)CC1 | -0.595%
O=C(CSc1ncnc2nc[nH]c12)c1ccc(Cl)cc1 | 11.4%
Brc1ccccc1-c1nc(-c2ccccc2)no1 | 8.43%
Cc1nc2ccc(S(=O)(=O)NC(C(=O)NCc3cccs3)C(C)C)cc2s1 (stereo not given) | -9.54%
COc1ccc(-n2c(Cc3cccn3C)nnc2SCC(=O)Nc2ccccc2)cc1 | 15.6%
O=c1oc2c3c4c(cc2s1)CCCN4CCC3 | -7.54%
COc1cc2c(cc1OC)C(C)N(C(=O)Cn1ncc3c1-c1ccccc1OC3)CC2 (stereo not given) | -8.14%
O=C(CSc1ccc2nnc(-c3ccccc3)n2n1)N1CCN(c2ccccc2)CC1 | 8.33%
CCOC(=O)C1CCCN(C(=O)c2ccc(CS(=O)(=O)c3ccc(Br)cc3)o2)C1 (stereo not given) | -18.5%
Cc1c(C(=O)NC2CC2)oc2ccc(S(=O)(=O)N3CCCCCC3)cc12 | 6.7%
CC1=C(C(=O)Nc2ccccc2)C(c2ccccn2)n2nc(CCCO)nc2N1 (stereo not given) | -8.68%
O=C(O)c1ccc(-c2ccc(O)c(F)c2)cc1 | 12.1%

SMILES | growth inhibition
Cn1c(=O)cc(NCCc2ccccc2)[nH]c1=O | 2.05%
Cc1noc(/C=C/N(C)C)c1S(=O)(=O)N1CCCC(C(=O)NCCC2=CCCCC2)C1 (stereo not given) | -11.2%
CCN(CC)c1ccc(NC(=O)CN2C(=O)CC(C)(C)S(=O)(=O)c3ccccc32)c(C)c1 | -16.1%
COc1ccc(C(=O)NCc2nc3ccccc3[nH]2)cc1OC | -15%
CSc1ccccc1NC(=O)c1cnc2n(c1=O)CCS2 | 3.57%
Cc1ccc(C(c2sc3ncnn3c2O)N2CC(C)CC(C)C2)cc1 (stereo not given) | -6.62%
CC1CCN(c2oc(-c3ccccc3F)nc2C#N)CC1 | -13.1%
COc1nc(Oc2ccc(=O)n(C)n2)nc(N(C)C)n1 | 0.62%
Cc1nc2c(-c3ccc(F)cc3)c(C)nn2c(C)c1CCC(=O)NC(C)CCc1ccco1 (stereo not given) | -4.76%
COc1ccc(Cl)cc1S(=O)(=O)N1CCN(c2ccc(F)cc2)CC1 | -15.5%
CC1CCc2nn(CC(=O)Nc3ccc(F)cc3F)cc2C1 (stereo not given) | -12.2%
COc1ccc(NC(=O)C2Cc3ccccc3C(=O)O2)cc1 (stereo not given) | 1.67%
Cc1cc(N=Cc2cc(Br)ccc2O)no1 | -22.7%
COc1ccc(-c2nc(CS(=O)CC(=O)NCc3ccccn3)c(C)o2)cc1 (stereo not given) | 18%
CCOc1cc(C2CC(=O)N3CN(C4CCCCC4)CSC3=C2C#N)ccc1O (stereo not given) | 76% (active)
CCc1ccccc1N1CC23C=CC(O2)C(C(=O)O)C3C1=O (stereo not given) | -5.72%
CCN(CC)C1CCCCC1NS(=O)(=O)c1ccc(Cl)cc1 (stereo not given) | -3.99%
Cc1cc(=O)oc2c1c(C)nn2-c1ccc(C(=O)OC(C)C)cc1 | 3.34%
O=C(CS(=O)(=O)Cc1ccccc1)Nc1nc2ccccc2s1 | -17.7%
CSc1nc2c(c(=O)n1C)SC(C)C2 (stereo not given) | -10.4%
